ChEMBL document CHEMBL1275277, “Synthesis of bioactive polyheterocyclic ring systems as 5α-reductase inhibitors” (Eur J Med Chem, 2010)

Columns and labels:
Rattus norvegicus [1] = test: Inhibition of 5-alpha-reductase activity in sc dosed Sprague-Dawley rat assessed as effect on serum steroid level administered on postnatal third day measured after 7 weeks of age by radioimmunoassay relative to anastrozole; format: functional
Rattus norvegicus [2] = test: Inhibition of 5-alpha-reductase activity in sc dosed Sprague-Dawley rat assessed as effect on serum steroid level administered on postnatal third day measured after 7 weeks of age by radioimmunoassay; format: functional
Summary of the method: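 Male Sprague–Dawley rats, 12 per group, given compound sc in 5% Tween 80 in water from postnatal day 3 until 7 weeks of age. Vehicle-treated negative control; anastrozole as positive control. Serum testosterone and DHT measured by RIA after ether extraction, using specific antisera and tritiated tracer, 24 h at 4 °C. Levels read from a standard curve and compared with vehicle controls to give ED50.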

Rattus norvegicus [3] = test: Acute toxicity in sc dosed albino rat; format: organism-based; conditions: in vivo
Summary of the method: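 Male albino rats were injected with increasing doses of each agent. LD50 and LD90, the doses killing 50% and 90% of the animals, were calculated by a published method.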

| Compound | fold change (FC) (Rattus norvegicus [1]) | ED50 (Rattus norvegicus [2]) | LD50 (Rattus norvegicus [3]) | LD90 (Rattus norvegicus [3]) |
| --- | --- | --- | --- | --- |
| CCN1C/C(=C\c2ccc(C)cc2)c2nc3nc4n(c(=O)c3c(-c3ccc(C)cc3)c2C1)C(=O)CS4 | 1.423 | 0.766 µg/kg | 516.56 µg/kg | 1148.5 µg/kg |
| CCOC(=O)C1=NN(c2ccc(Cl)cc2)C2=NC3=C(CN(CC)C/C3=C\c3ccc(C)cc3)C(c3ccc(C)cc3)N12 (configuration not stated) | 2.472 | 0.441 µg/kg | – | – |
| CCN1CC2=C(N=C3N(c4ccc(Cl)cc4)N=C(C(C)=O)N3C2c2ccc(C)cc2)/C(=C/c2ccc(C)cc2)C1 (configuration not stated) | 1.273 | 0.856 µg/kg | 312.34 µg/kg | 735.34 µg/kg |
| CCN1CC2=C(N=C3N(c4ccc(C)cc4)N=C(C(=O)Nc4ccccc4)N3C2c2ccc(C)cc2)/C(=C/c2ccc(C)cc2)C1 (configuration not stated) | 1.178 | 0.925 µg/kg | 236.28 µg/kg | 417.34 µg/kg |
| CCN1CC2=C(N=C3N(c4ccccc4)N=C(C(C)=O)N3C2c2ccc(C)cc2)/C(=C/c2ccc(C)cc2)C1 (configuration not stated) | 1.196 | 0.911 µg/kg | 257.23 µg/kg | 419.23 µg/kg |
| CCN1CC2=C(NC(=S)NC2c2ccc(C)cc2)/C(=C/c2ccc(C)cc2)C1 (configuration not stated) | 0.5798 | 1.88 µg/kg | 222.23 µg/kg | 434.76 µg/kg |
| CCOC(=O)C1=NN(c2ccc(C)cc2)C2=NC3=C(CN(CC)C/C3=C\c3ccc(C)cc3)C(c3ccc(C)cc3)N12 (configuration not stated) | 1.09 | 1 µg/kg | 224.33 µg/kg | 514.33 µg/kg |
| CCN1CC2=C(N=C3N(c4ccccc4)N=C(C(=O)Nc4ccccc4)N3C2c2ccc(C)cc2)/C(=C/c2ccc(C)cc2)C1 (configuration not stated) | 2.523 | 0.432 µg/kg | 6534.45 µg/kg | 1950.12 µg/kg |
| CC(C)(C#N)c1cc(Cn2cncn2)cc(C(C)(C)C#N)c1 [ANASTROZOLE] | – | 1.09 µg/kg | 2.415 µg/kg | 3.69 µg/kg |
| CCN1C/C(=C\c2ccc(C)cc2)c2nc3[nH]c(=S)[nH]c(=O)c3c(-c3ccc(C)cc3)c2C1 | 1.371 | 0.795 µg/kg | 447.88 µg/kg | 937.34 µg/kg |
